According to ChEMBL document CHEMBL1136166, “The imidazo[2,1-a]isoindole system. A new skeletal basis for antiplasmodial compounds” (Bioorg Med Chem Lett, 2003):
In brackets after ≈: the same amount, converted by molar mass. Several values for one entry are separate records, joined by “and”; a condition that tells them apart may be missing. Equal values may be shown once.

What was measured:
Plasmodium falciparum [1] = experiment: In vitro inhibitory concentration against Plasmodium falciparum F32; format: functional, organism-based
How it was run: (§1)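 P. falciparum F32-Tanzania (chloroquine-sensitive) cultured per Trager-Jensen in glucose-enriched RPMI 1640 with 10% human serum, 37 °C, candle jar. Human O+ red cells at 5% haematocrit, 1% parasitaemia. After 24 h, medium replaced with drug-containing medium (final DMSO ≤0.1%) and incubated a further 48 h. Parasitaemia counted on blood smears; IC50 read graphically from % inhibition vs concentration. Triplicate. Index = IC50 chloroquine/IC50 compound ×100.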

Plasmodium falciparum [2] = experiment: Antiplasmodial potency relative to chloroquine; format: functional; how it was run: as §1
Ferriprotoporphyrin IX [3] = experiment: Inhibitory concentration against ferriprotoporphyrin in biomineralisation (FBIT); format: functional, Plasmodium falciparum
How it was run: (§2)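 Heme biomineralization (FBIT): haemin chloride (0.5 mg/mL stock in DMSO), 0.5 M sodium acetate pH 4.4 and compound solution (10 mg/mL stock) were added in that order, final pH 5–5.2, and incubated at 37 °C for 18–24 h. After centrifugation, the pellet was washed with DMSO and the β-haematin dissolved in 0.1 M NaOH; absorbance read at 405 nm. % inhibition calculated against the solvent control.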

Ferriprotoporphyrin IX [4] = experiment: In vitro inhibitory concentration against ferriprotoporphyrin in biomineralisation assay (FBIT); format: functional, Plasmodium falciparum; how it was run: as §2
Ferriprotoporphyrin IX [5] = experiment: Antiplasmodial potency relative to chloroquine in ferriprotoporphyrin biomineralisation assay; format: functional; details: Plasmodium falciparum
Ferriprotoporphyrin IX [6] = experiment: Inhibitory concentration against ferriprotoporphyrin in biomineralisation assay (FBIT); Not active; format: functional, Plasmodium falciparum; how it was run: as §2
Ferriprotoporphyrin IX [7] = experiment: In vitro inhibitory concentration against ferriprotoporphyrin in biomineralisation assay (FBIT); Not active; format: functional, Plasmodium falciparum; how it was run: as §2
Ferriprotoporphyrin IX [8] = experiment: Inhibitory concentration against ferriprotoporphyrin in biomineralisation assay (FBIT); format: functional, Plasmodium falciparum; how it was run: as §2

Row | SMILES | IC50 (Plasmodium falciparum [1]) | Index (Plasmodium falciparum [2]) [%] | also measured
1 | COc1ccc(CC2(O)c3ccccc3C3=NCCCN32)cc1 (stereo unspecified) | 2.3 µg/mL and 7.5 µM | 0.5 | 
2 | C=C[C@H]1CN2CC[C@H]1C[C@H]2[C@H](O)c1ccnc2ccc(OC)cc12 [QUININE] |  |  | IC50 (Ferriprotoporphyrin IX [3]): 80 µg/mL (≈ 247 µM); IC50 (Ferriprotoporphyrin IX [4]): 250 µM; Index (Ferriprotoporphyrin IX [5]): 11%
3 | COc1ccc(CC2(O)c3ccccc3C3=NCCN32)cc1OC (stereo unspecified) | 4.9 µg/mL and 9.3 µM | 0.4 | 
4 | O=C(C(=O)c1ccccc1C(=O)N1CCCCC1)c1ccc(Cl)cc1 | 12 µg/mL and 33.8 µM | 0.12 | 
5 | COc1ccc(CCc2cc(O)cc(OC)c2C(=O)N2CCCCC2)cc1 | 6 µg/mL and 16.3 µM | 0.25 | 
6 | COc1ccc(Cc2nn(C)c(=O)c3ccccc23)cc1 | 1 µg/mL and 3.6 µM | 1.1 | IC50 (Ferriprotoporphyrin IX [6]): Not Active; IC50 (Ferriprotoporphyrin IX [7]): Not Active
7 | O=C(Cc1ccc2c(c1)OCO2)c1ccccc1C(=O)N1CCCCC1 | > 100 µg/mL and > 100 µM | <0.1 | 
8 | OC1(Cc2ccc3c(c2)OCO3)c2ccccc2C2=NCCCN21 (stereo unspecified) | 38 µg/mL and 104 µM | <0.1 | 
9 | Cn1nc(Cc2ccc(Cl)cc2)c2ccccc2c1=O | 15 µg/mL and 52.8 µM | <0.1 | 
10 | OC1(Cc2ccccc2)c2ccccc2C2=NCCCN21 (stereo unspecified) | 1 µg/mL and 3.6 µM | 1.1 | IC50 (Ferriprotoporphyrin IX [6]): Not Active; IC50 (Ferriprotoporphyrin IX [7]): Not Active
11 | Cn1nc(Cc2ccc3c(c2)OCO3)c2ccccc2c1=O | 3.8 µg/mL and 11 µM | 0.4 | 
12 | COc1ccc(Cc2nnc(O)c3ccccc23)cc1OC | 95 µg/mL and > 100 µM | <0.1 | 
13 | COc1cc(Cc2nn(C)c(=O)c3ccccc23)cc(OC)c1OC | 32 µg/mL and > 100 µM | <0.1 | 
14 | COc1ccc(Cc2nn(C)c(=O)c3ccccc23)cc1OC | 26 µg/mL and 84 µM | <0.1 | 
15 | COc1cc(CC(=O)c2ccccc2C(=O)N2CCCCC2)cc(OC)c1OC | 100 µg/mL and > 100 µM | <0.1 | 
16 | COc1ccc(CC(=O)c2ccccc2C(=O)N2CCCCC2)cc1OC | 36 µg/mL and 98 µM | <0.1 | 
17 | Cn1nc(Cc2ccccc2)c2ccccc2c1=O | 5 µg/mL and 20 µM | 0.2 | 
18 | COc1ccc(C(=O)C(=O)c2ccccc2C(=O)N2CCCCC2)cc1OC | 32 µg/mL and 84 µM | <0.1 | 
19 | OC1(Cc2ccccc2)c2ccccc2C2=NCCN21 (stereo unspecified) | 2.5 µg/mL and 9.5 µM | 0.4 | 

Row | SMILES | IC50 (Plasmodium falciparum [1]) | Index (Plasmodium falciparum [2]) [%] | also measured
20 | COc1cc(CC2(O)c3ccccc3C3=NCCCN32)cc(OC)c1OC (stereo unspecified) | 5.2 µg/mL and 16.1 µM | 0.2 | 
21 | COc1cc(CC2(O)c3ccccc3C3=NCCN32)cc(OC)c1OC (stereo unspecified) | 0.022 µg/mL and 70 nM | 57 | IC50 (Ferriprotoporphyrin IX [8]): 590 µg/mL (≈ 1660 µM); IC50 (Ferriprotoporphyrin IX [4]): 1740 µM; Index (Ferriprotoporphyrin IX [5]): 1.6%
22 | OC1(Cc2ccc(Cl)cc2)c2ccccc2C2=NCCCN21 (stereo unspecified) | 3.6 µg/mL and 11.5 µM | 0.3 | 
23 | Oc1nnc(Cc2ccc3c(c2)OCO3)c2ccccc12 | > 100 µg/mL and > 100 µM | <0.01 | 
24 | OC1(Cc2ccc3c(c2)OCO3)c2ccccc2C2=NCCN21 (stereo unspecified) | 0.067 µg/mL and 190 nM | 21 | 
25 | O=C(C(=O)c1ccccc1C(=O)N1CCCCC1)c1ccc2c(c1)OCO2 | 8.5 µg/mL and 20.7 µM | 0.2 | 
26 | COc1cc(C(=O)C(=O)c2ccccc2C(=O)N2CCCCC2)cc(OC)c1OC | 30 µg/mL and 82 µM | <0.1 | 
27 | OC1(Cc2ccc(Cl)cc2)c2ccccc2C2=NCCN21 (stereo unspecified) | 0.036 µg/mL and 110 nM | 36 | IC50 (Ferriprotoporphyrin IX [6]): Not Active; IC50 (Ferriprotoporphyrin IX [7]): Not Active
28 | COc1ccc(CC2(O)c3ccccc3C3=NCCCN32)cc1OC (stereo unspecified) | 32 µg/mL and 104 µM | <0.1 | 
29 | COc1ccc(CCc2cc(O)cc(OC)c2C(=O)O)cc1 [ISONOTHOLAENIC ACID] | 16 µg/mL and 53 µM | <0.1 | 
30 | COc1ccc(Cc2nnc(O)c3ccccc23)cc1 | 1 µg/mL and 3.8 µM | 1.1 | IC50 (Ferriprotoporphyrin IX [8]): 1530 µg/mL (≈ 5750 µM); IC50 (Ferriprotoporphyrin IX [4]): 5750 µM; Index (Ferriprotoporphyrin IX [5]): 0.5%
31 | Oc1nnc(Cc2ccc(Cl)cc2)c2ccccc12 | 6 µg/mL and 22 µM | 0.18 | 
32 | O=C(Cc1ccc(Cl)cc1)c1ccccc1C(=O)N1CCCCC1 | 12 µg/mL and 35 µM | 0.11 | 
33 | COc1ccc(C(=O)C(=O)c2ccccc2C(=O)N2CCCCC2)cc1 | 17 µg/mL and 48 µM | <0.1 | 
34 | COc1cc(Cc2nnc(O)c3ccccc23)cc(OC)c1OC | > 100 µg/mL and > 100 µM | <0.01 | 
35 | O=c1[nH]nc(Cc2ccccc2)c2ccccc12 | > 100 µg/mL and > 100 µM | <0.1 | 
36 | COc1ccc(CC2(O)c3ccccc3C3=NCCN32)cc1 (stereo unspecified) | 0.017 µg/mL and 40 nM | 100 | IC50 (Ferriprotoporphyrin IX [6]): Not Active; IC50 (Ferriprotoporphyrin IX [7]): Not Active
37 | CCN(CC)CCCC(C)Nc1ccnc2cc(Cl)ccc12 (stereo unspecified) [CHLOROQUINE] |  |  | IC50 (Ferriprotoporphyrin IX [8]): 8.5 µg/mL (≈ 26.6 µM); IC50 (Ferriprotoporphyrin IX [4]): 28 µM
38 | COc1ccc(CC(=O)c2ccccc2C(=O)N2CCCCC2)cc1 | > 100 µg/mL and > 100 µM | <0.1 | 
